This passage reports MIC results from ChEMBL document CHEMBL4007456, “Heterocyclyl Tetracyclines. 1. 7-Trifluoromethyl-8-Pyrrolidinyltetracyclines: Potent, Broad Spectrum Antibacterial Agents with Enhanced Activity against Pseudomonas aeruginosa” (2017).

Each structure is given as a SMILES string. Converted amounts (≈) assume the structure as drawn. Where only a bound is given, the exact number is not on record here.

Broadly, the MIC is the least concentration at which growth counts as inhibited. High values mean weaker potency, low ones greater potency.

In one assay the test system is Klebsiella pneumoniae. Put plainly: Antibacterial activity against gram-negative Klebsiella pneumoniae KP153 harboring tet(A) by CLSI method. The class given is functional. In short, it runs like this: (§1)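 CLSI broth microdilution MIC in fresh cation-adjusted Mueller Hinton broth, supplemented with defibrinated horse blood where appropriate. Compounds serially diluted in sterile deionized water. Runs accepted when comparator antibiotics against ATCC quality-control strains fell within recommended ranges.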
As to `CN(C)[C@@H]1C(O)=C(C(N)=O)C(=O)[C@@]2(O)C(O)=C3C(=O)c4c(O)cc(-c5cccnc5)c(Cl)c4C[C@H]3C[C@@H]12`, the minimum inhibitory concentration (MIC) is above 32 µg/mL.

The subject of the next assay is Proteus mirabilis. The experiment in a line: Antibacterial activity against gram-negative Proteus mirabilis PM122 by CLSI method. Type of assay: functional. Summed up:
(§2)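 Defibrinated horse blood added where appropriate. Compounds serially diluted in sterile deionized water. Strains from ATCC unless otherwise noted. Runs accepted when comparator antibiotics fell within QC ranges for ATCC quality control strains.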
`CN(C)[C@@H]1C(O)=C(C(N)=O)C(=O)[C@@]2(O)C(O)=C3C(=O)c4c(O)cc(-c5cccnc5)c(Cl)c4C[C@H]3C[C@@H]12` returned an MIC of 16 µg/mL (≈ 30.4 µM).

The next assay relates to Pseudomonas aeruginosa. Put plainly: Antibacterial activity against gram-negative Pseudomonas aeruginosa PA169 by CLSI method. Type of assay: functional. In short, it runs like this: as §2
Molecule `CN(C)[C@@H]1C(O)=C(C(N)=O)C(=O)[C@@]2(O)C(O)=C3C(=O)c4c(O)cc(-c5cccnc5)c(Cl)c4C[C@H]3C[C@@H]12` returned an MIC above 32 µg/mL.

The next assay deals with Acinetobacter baumannii. The experiment in a line: Antibacterial activity against gram-negative Acinetobacter baumannii AB250 by CLSI method. Type of assay: functional. In short, it runs like this:
(§3)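 Broth microdilution MIC per CLSI in cation-adjusted Mueller Hinton broth, prepared fresh and held at 4 °C. Defibrinated horse blood added where appropriate. Compounds serially diluted in sterile deionized water. Strains from ATCC unless otherwise noted. Runs accepted when comparator antibiotics fell within QC ranges for ATCC quality control strains.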
`CN(C)[C@@H]1C(O)=C(C(N)=O)C(=O)[C@@]2(O)C(O)=C3C(=O)c4c(O)cc(-c5cccnc5)c(Cl)c4C[C@H]3C[C@@H]12` showed an MIC above 32 µg/mL.

The next assay deals with Stenotrophomonas maltophilia. Put plainly: Antibacterial activity against gram-negative Stenotrophomonas maltophilia SM256 by CLSI method. Type of assay: functional. In short, it runs like this: as §3
The molecule `CN(C)[C@@H]1C(O)=C(C(N)=O)C(=O)[C@@]2(O)C(O)=C3C(=O)c4c(O)cc(-c5cccnc5)c(Cl)c4C[C@H]3C[C@@H]12` gave a minimal inhibitory concentration (MIC) of 2 µg/mL (≈ 3.8 µM).

The next assay has as its system Burkholderia cenocepacia. The experiment in a line: Antibacterial activity against gram-negative Burkholderia cenocepacia BC240 by CLSI method. Type of assay: functional. Summed up:
as §2
`CN(C)[C@@H]1C(O)=C(C(N)=O)C(=O)[C@@]2(O)C(O)=C3C(=O)c4c(O)cc(-c5cccnc5)c(Cl)c4C[C@H]3C[C@@H]12` gave an MIC of 8 µg/mL (≈ 15.2 µM).

The subject of another assay is Staphylococcus aureus. The experiment in a line: Antibacterial activity against gram-positive Staphylococcus aureus SA101 by CLSI method. Type of assay: functional. Summed up: as §3
`CN(C)[C@@H]1C(O)=C(C(N)=O)C(=O)[C@@]2(O)C(O)=C3C(=O)c4c(O)cc(-c5cccnc5)c(Cl)c4C[C@H]3C[C@@H]12` gave an MIC of 0.125 µg/mL (≈ 0.238 µM).

For another assay, the system named is Staphylococcus aureus. Put plainly: Antibacterial activity against gram-positive Staphylococcus aureus SA161 harboring tet(M) by CLSI method. The class given is functional. Summed up:
as §1
For the molecule `CN(C)[C@@H]1C(O)=C(C(N)=O)C(=O)[C@@]2(O)C(O)=C3C(=O)c4c(O)cc(-c5cccnc5)c(Cl)c4C[C@H]3C[C@@H]12`, the minimum inhibitory concentration (MIC) came out at 1 µg/mL (≈ 1.9 µM).

The next assay concerns Staphylococcus aureus. Put plainly: Antibacterial activity against gram-positive Staphylococcus aureus SA158 harboring tet(K) by CLSI method. The class given is functional. In short, it runs like this: as §1
For the molecule `CN(C)[C@@H]1C(O)=C(C(N)=O)C(=O)[C@@]2(O)C(O)=C3C(=O)c4c(O)cc(-c5cccnc5)c(Cl)c4C[C@H]3C[C@@H]12`, the minimal inhibitory concentration (MIC) worked out at 0.125 µg/mL (≈ 0.238 µM).

Another assay concerns Enterococcus faecalis. Put plainly: Antibacterial activity against gram-positive Enterococcus faecalis EF159 harboring tet(M) by CLSI method. The class given is functional. Summed up:
as §1
The molecule `CN(C)[C@@H]1C(O)=C(C(N)=O)C(=O)[C@@]2(O)C(O)=C3C(=O)c4c(O)cc(-c5cccnc5)c(Cl)c4C[C@H]3C[C@@H]12` returned an MIC of 1 µg/mL (≈ 1.9 µM).

For a further assay, the system named is Streptococcus pneumoniae. The experiment in a line: Antibacterial activity against gram-positive Streptococcus pneumoniae SP160 harboring tet(M) by CLSI method. The class given is functional. Summed up:
as §1
`CN(C)[C@@H]1C(O)=C(C(N)=O)C(=O)[C@@]2(O)C(O)=C3C(=O)c4c(O)cc(-c5cccnc5)c(Cl)c4C[C@H]3C[C@@H]12` showed an MIC of 8 µg/mL (≈ 15.2 µM).

For the next assay, the system named is Streptococcus pneumoniae. The experiment in a line: Antibacterial activity against gram-positive Streptococcus pneumoniae SP193 by CLSI method. The class given is functional. In short, it runs like this: as §3
`CN(C)[C@@H]1C(O)=C(C(N)=O)C(=O)[C@@]2(O)C(O)=C3C(=O)c4c(O)cc(-c5cccnc5)c(Cl)c4C[C@H]3C[C@@H]12` had an MIC of 0.25 µg/mL (≈ 0.475 µM).

In another assay the test system is Escherichia coli. Put plainly: Antibacterial activity against gram-negative Escherichia coli EC107 by CLSI method. The class given is functional. Summed up: as §3
`CN(C)[C@@H]1C(O)=C(C(N)=O)C(=O)[C@@]2(O)C(O)=C3C(=O)c4c(O)cc(-c5cccnc5)c(Cl)c4C[C@H]3C[C@@H]12` had a minimum inhibitory concentration (MIC) of 2 µg/mL (≈ 3.8 µM).

The subject of the next assay is Escherichia coli. Put plainly: Antibacterial activity against gram-negative Escherichia coli EC155 harboring tet(A) by CLSI method. The class given is functional. Summed up:
as §1
`CN(C)[C@@H]1C(O)=C(C(N)=O)C(=O)[C@@]2(O)C(O)=C3C(=O)c4c(O)cc(-c5cccnc5)c(Cl)c4C[C@H]3C[C@@H]12` showed an MIC above 32 µg/mL.
